Consider 17 molecules from ChEMBL document CHEMBL3351826, “Synthesis of pyrazolo[4,3-e][1,2,4]triazine sulfonamides, novel Sildenafil analogs with tyrosinase inhibitory activity” (Bioorg Med Chem, 2014).

Each structure is given as a SMILES string. ≈ marks a conversion by molar mass, not a printed value. Calls of active or inactive are those of the source. No cut-off for these calls is given here.

The species named for one assay is Oryctolagus cuniculus. In words: Inhibition of rabbit platelet PDE5A using [3H]cGMP as substrate at 1 uM after 30 mins by scintillation proximity assay. The method, boiled down: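 PDE5A isolated from rabbit platelets; tritium scintillation proximity assay in 50 mM Tris-HCl pH 7.5 with 8.3 mM MgCl2 and 1.7 mM EGTA. Compounds tested at 1 µM from DMSO stock, final DMSO <1%. Enzyme limited to ≤15% substrate hydrolysis. Duplicates. % inhibition = [1 − (CPM sample − blank)/(CPM water control − blank)] × 100.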
On the technique in general: Scintillation proximity formats need no separation of bound from free tracer.

Assay [1] deals with Leptosphaeria sacchari. The experiment in a line: Inhibition of Leptosphaeria sacchari tyrosinase using L-DOPA as substrate at 0.3 mg/ml incubated for 10 mins prior to substrate addition […] by spectrophotometry.
In assay [2] the test system is Leptosphaeria sacchari. The experiment in a line: Inhibition of Leptosphaeria sacchari tyrosinase using L-DOPA as substrate assessed as remaining activity at 0.3 mg/ml incubated for 10 mins prior to substrate addition […] by spectrophotometry.
Assay [3] can be described thus: Inhibition of Leptosphaeria sacchari tyrosinase using L-DOPA as substrate incubated for 10 mins prior to substrate addition […] by spectrophotometry.
Assay [4] relates to Leptosphaeria sacchari. The experiment in a line: Inhibition of Leptosphaeria sacchari tyrosinase using L-DOPA as substrate at 0.1 mM incubated for 10 mins prior to substrate addition […] by spectrophotometry.
Assay [5] deals with Leptosphaeria sacchari. The experiment in a line: Inhibition of Leptosphaeria sacchari tyrosinase using L-DOPA as substrate at 1 mM incubated for 10 mins prior to substrate addition […] by spectrophotometry.

By inhibition is commonly meant the relative decrease from the control value, in per cent. As usually defined, the IC50 is the concentration needed to halve the response being measured.

`CCOc1ccc(S(=O)(=O)N2CCNCC2)cc1-c1nnc2c(n1)c(C)nn2C`: the inhibition in the assay listed under Oryctolagus cuniculus worked out at 26.5%; with Leptosphaeria sacchari [1], 70.5%. For the same molecule, the Activity in the assay with Leptosphaeria sacchari [2] worked out at 29.5%. The molecule also displayed an IC50 in assay [3] of 80 µg/mL (≈ 192 µM).

With `CCOc1ccc(S(=O)(=O)N2CCOCC2)cc1-c1nnc2c(n1)c(C)nn2C`, the results for the inhibition in the assay listed under Oryctolagus cuniculus and in the assay on Leptosphaeria sacchari [1] were 0% and 51.4%, respectively. In addition, in the assay on Leptosphaeria sacchari [2], the Activity was determined as 48.6%. The molecule further displayed an IC50 in assay [3] of 150 µg/mL (≈ 358 µM).

In the case of `CCOc1ccc(S(=O)(=O)NCCO)cc1-c1nnc2c(n1)c(C)nn2C`, the inhibition with Leptosphaeria sacchari [1] is 39.5%. In addition, in the assay on Leptosphaeria sacchari [2], the Activity was determined as 60.5%. In addition, the IC50 in assay [3] was 100 µg/mL (≈ 255 µM).

`CCOc1ccc(S(=O)(=O)NCCN2CCOCC2)cc1-c1nnc2c(n1)c(C)nn2C`: the inhibition stood at 13.3% in the assay listed under Oryctolagus cuniculus and 62.1% with Leptosphaeria sacchari [1]. Also, the Activity with Leptosphaeria sacchari [2] stood at 37.9%. This molecule registered an IC50 in assay [3] of 150 µg/mL (≈ 325 µM).

The molecule `CCCc1nn(C)c2c(=O)[nH]c(-c3cc(S(=O)(=O)N4CCN(C)CC4)ccc3OCC)nc12` returned an inhibition in the assay filed under Oryctolagus cuniculus of 98.9%.

With `CCOc1ccc(S(=O)(=O)NCCN)cc1-c1nnc2c(n1)c(C)nn2C`, the inhibition in the assay filed under Oryctolagus cuniculus was 0%; in the assay with Leptosphaeria sacchari [1] it was 96.3%. Moreover, the Activity in the assay with Leptosphaeria sacchari [2] amounted to 3.7%. Further, in assay [3], the IC50 came out at 70 µg/mL (≈ 179 µM).

In turn, `c1nnc2[nH]ncc2n1` returned an inhibition with Leptosphaeria sacchari [4] of 48%. The inhibition result in the assay with Leptosphaeria sacchari [5] is “Active”.

`CCOc1ccc(S(=O)(=O)N(CC)CC)cc1-c1nnc2c(n1)c(C)nn2C`: the figures for the inhibition in the assay filed under Oryctolagus cuniculus and in the assay with Leptosphaeria sacchari [1] were 16.4% and 68.3%, respectively. Further, the Activity in the assay with Leptosphaeria sacchari [2] is 31.7%. The molecule further registered a concentration for half-maximal inhibition (IC50) in assay [3] of 120 µg/mL (≈ 297 µM).

Take `CCOc1ccc(S(=O)(=O)NCCNS(=O)(=O)c2ccc(OCC)c(-c3nnc4c(n3)c(C)nn4C)c2)cc1-c1nnc2c(n1)c(C)nn2C`: the inhibition in the assay listed under Oryctolagus cuniculus turned out to be 28.1%; in the assay on Leptosphaeria sacchari [1], 79.7%. In addition, in the assay with Leptosphaeria sacchari [2], the Activity is 20.2%. In assay [3], this molecule returned an IC50 of 900 µg/mL (≈ 1250 µM).

Turning to `CCOc1ccc(S(=O)(=O)N2CCN(C)CC2)cc1-c1nnc2c(n1)c(C)nn2C`, the inhibition stood at 6% in the assay filed under Oryctolagus cuniculus and 58.8% in the assay with Leptosphaeria sacchari [1]. Also, in the assay on Leptosphaeria sacchari [2], the Activity was determined as 41.2%. In assay [3], this molecule yielded an IC50 of 110 µg/mL (≈ 255 µM).

As for `CCOc1ccc(S(=O)(=O)N2CCCC2)cc1-c1nnc2c(n1)c(C)nn2C`, the inhibition in the assay filed under Oryctolagus cuniculus was determined as 24.1%; in the assay on Leptosphaeria sacchari [1] it was 60.4%. The Activity in the assay on Leptosphaeria sacchari [2] is 39.6%. The half-maximal inhibitory concentration (IC50) in assay [3] stood at 90 µg/mL (≈ 224 µM).

Take `CCOc1ccc(S(=O)(=O)N2CCCN(S(=O)(=O)c3ccc(OCC)c(-c4nnc5c(n4)c(C)nn5C)c3)CC2)cc1-c1nnc2c(n1)c(C)nn2C`: the inhibition in the assay filed under Oryctolagus cuniculus turned out to be 26.7%.

Turning to `CCOc1ccc(S(=O)(=O)N2CCN(C)CC2)cc1-c1nnc2nn(C)c(C)c2n1`, the inhibition in the assay filed under Oryctolagus cuniculus came to 0%; in the assay on Leptosphaeria sacchari [1], 54.8%. Moreover, the Activity in the assay on Leptosphaeria sacchari [2] was 45.2%. This molecule also came in with an IC50 in assay [3] of 140 µg/mL (≈ 324 µM).

For the molecule `CCCc1nn(C)c2nnc(-c3cc(S(=O)(=O)N4CCN(C)CC4)ccc3OCC)nc12`, the values for the inhibition in the assay filed under Oryctolagus cuniculus and in the assay with Leptosphaeria sacchari [1] were 5.8% and 57.1%, respectively. For the same molecule, the Activity with Leptosphaeria sacchari [2] is 42.9%. This molecule yielded an IC50 in assay [3] of 120 µg/mL (≈ 261 µM).

In turn, `CCOc1ccc(S(=O)(=O)N2CCN(S(=O)(=O)c3ccc(OCC)c(-c4nnc5c(n4)c(C)nn5C)c3)CC2)cc1-c1nnc2c(n1)c(C)nn2C` showed an inhibition in the assay filed under Oryctolagus cuniculus of 11.4%.

Regarding `CCOc1ccc(S(=O)(=O)N2CCCNCC2)cc1-c1nnc2c(n1)c(C)nn2C`, the inhibition was 0.6% in the assay listed under Oryctolagus cuniculus and 62.1% with Leptosphaeria sacchari [1]. Also, the Activity with Leptosphaeria sacchari [2] came out at 33.5%. In assay [3], this molecule had a half-inhibitory concentration (IC50) of 100 µg/mL (≈ 232 µM).

`CCOc1ccc(S(=O)(=O)N2CCCCC2)cc1-c1nnc2c(n1)c(C)nn2C`: the inhibition in the assay filed under Oryctolagus cuniculus is 29.5%; with Leptosphaeria sacchari [1] it was 59.8%. Also, in the assay on Leptosphaeria sacchari [2], the Activity was 40.2%. The molecule further returned an IC50 in assay [3] of 120 µg/mL (≈ 288 µM).
